The results in this text go back to PMC8346222 (Science Advances, 2021).

Converted amounts (≈) assume the structure as drawn. Where only a bound is given, the exact number is not on record here.

Common to all, as to assay: Minimum inhibitory concentration, broth microdilution
What all share (format): cell-based
(In broth dilution the organism is exposed to a series of concentrations in liquid medium.)

In test [1] the test system is Escherichia coli ATCC 2469. Particulars: ATCC2469, read-out: Minimum inhibitory concentration. A digest of the protocol: (§1)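 Broth microdilution per CLSI: test agents serially diluted across plates. Inoculum set to 0.5 McFarland, diluted in cation-adjusted Mueller Hinton broth to ~5 × 10^5 CFU/ml, then incubated aerobically at 37°C for 16 to 18 h. Gentamicin and imipenem were run as control antibiotics.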

Test [2] deals with Pseudomonas aeruginosa NR-50573. Particulars: NR50573, read-out: Minimum inhibitory concentration. An outline of the steps: as §1
The test system of test [3] is Escherichia coli ATCC 2452. The following applies: ATCC2452, read-out: Minimum inhibitory concentration. A digest of the protocol:
as §1

The test system of test [4] is Klebsiella pneumoniae NR-41920. The following applies: NR41920, read-out: Minimum inhibitory concentration. A digest of the protocol: as §1

Consider `C[C@@H](O)[C@H]1C(=O)N2C(C(=O)O)=C(SCCN=CN)C[C@H]12` [Imipenem], for which the MIC in test [1] is 16 µg/mL (≈ 53.4 µM); in test [2], 1 µg/mL (≈ 3.34 µM); in test [3] it was 16 µg/mL (≈ 53.4 µM); in test [4], 8 µg/mL (≈ 26.7 µM).

For `CNC(C)C1CCC(N)C(OC2C(N)CC(N)C(OC3OCC(C)(O)C(NC)C3O)C2O)O1` (centres unmarked) [Gentamicin], the MIC is more than 64 µg/mL in test [1], 1 µg/mL (≈ 2.09 µM) in test [2], more than 64 µg/mL in test [3] and 64 µg/mL (≈ 134 µM) in test [4].
